Consider 12 molecules from ChEMBL document CHEMBL4390685, “Synthesis, antibacterial and cytotoxic evaluation of flavipucine and its derivatives” (Bioorg Med Chem Lett, 2019).

Converted amounts (≈) assume the structure as drawn. The source made the active and inactive calls. The rule behind the calls is not given here.

Assay [1] deals with HL-60. Nature of the assay: Induction of cell death in human HL60 cells assessed as reduction in cell viability at 2 uM incubated for 6 hrs after pre-treatment with caspase inhibitor Z-Asp-CH2-DCB for 1 hr by WST8 dye based assay. The class given is functional.
In the next assay the test system is Escherichia coli. Kind of assay: Antibacterial activity against Escherichia coli NBRC 3301 after 17 hrs by broth microdilution method. The class given is functional. Conditions: NBRC 3301, 17 h. In outline: (§1)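 Broth microdilution run to CLSI standard methods. MIC taken as the lowest concentration inhibiting growth. Ampicillin and chloramphenicol served as positive controls. Compounds were tested up to 128 µg/mL.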

For assay [2], the system named is Bacillus subtilis. Kind of assay: Antibacterial activity against Bacillus subtilis NBRC 3134 after 18 hrs by broth microdilution method. The class given is functional. Conditions: NBRC 3134, 18 h. In outline: as §1
Assay [3] has as its system Bacillus subtilis. Kind of assay: Bactericidal activity against Bacillus subtilis NBRC 3134 incubated for 18 hrs followed by inoculums transfer to MHA plate and further incubated for 24 hrs. The class given is functional. Put shortly: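 MBC determined per CLSI methods following broth microdilution MIC testing. Ampicillin and chloramphenicol served as positive controls.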

The next assay deals with A549. Nature of the assay: Cytotoxicity against human A549 cells assessed as reduction in cell viability incubated for 48 hrs by WST8 dye based assay. It counts as functional. Conditions: A549, 48 h. Put shortly: (§2)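 Adherent human cancer lines (A549 lung, HCT116 colon, HeLa cervix, TE8 esophageal squamous) exposed to a range of concentrations for 48 h. Viability read by WST-8. IC50 taken as 50% inhibition of viability, mean ± SD of triplicate experiments. SN-38 served as positive control. Tested up to 100 μM.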

The test system of a further assay is HCT-116. Kind of assay: Cytotoxicity against human HCT116 cells assessed as reduction in cell viability incubated for 48 hrs by WST8 dye based assay. It counts as functional. Conditions: HCT-116, 48 h. Put shortly: as §2
Another assay concerns HeLa. Kind of assay: Cytotoxicity against human HeLa cells assessed as reduction in cell viability incubated for 48 hrs by WST8 dye based assay. The class given is functional. Put shortly: as §2
A further assay relates to TE-8. Kind of assay: Cytotoxicity against human TE8 cells assessed as reduction in cell viability incubated for 48 hrs by WST8 dye based assay. It counts as functional. Conditions: TE-8, 48 h. In outline:
as §2

Assay [4] relates to HL-60. Nature of the assay: Cytotoxicity against human HL60 cells assessed as reduction in cell viability incubated for 48 hrs by WST8 dye based assay. It counts as functional. The conditions noted are these: HL-60, 48 h. Put shortly: (§3)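 Suspension leukemia lines (HL-60 promyelocytic, Jurkat T-ALL) exposed to a range of concentrations for 48 h. Viability read by WST-8. IC50 is the concentration giving 50% loss of viability, mean ± SD of triplicates. SN-38 served as positive control.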

For the next assay, the system named is Jurkat. Nature of the assay: Cytotoxicity against human Jurkat cells assessed as reduction in cell viability incubated for 48 hrs by WST8 dye based assay. The class given is functional. In outline: as §3
A further assay deals with HEK293. Nature of the assay: Cytotoxicity against human HEK293 cells assessed as reduction in cell viability incubated for 48 hrs by WST8 dye based assay. The conditions noted are these: HEK293, 48 h. Put shortly: (§4)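 Adherent non-cancer cells (HEK293, Ad5-transformed embryonic kidney; MRC-5, normal diploid fibroblast) treated with graded concentrations for 48 h. WST-8 viability read-out. IC50 reported as mean ± SD of triplicate experiments. SN-38 served as positive control. Tested up to 50 μM.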

For a further assay, the system named is MRC5. Nature of the assay: Cytotoxicity against human MRC5 cells assessed as reduction in cell viability incubated for 48 hrs by WST8 dye based assay. The conditions noted are these: MRC5, 48 h. Put shortly: as §4
Assay [5] deals with HL-60. Kind of assay: Induction of DNA fragmentation in human HL60 cells at 0.5 to 5 uM after 6 hrs by […] staining-based agarose gel electrophoresis. The class given is functional, cell-based.

As for `CC1=CC(=O)C2(OC2C(=O)CC(C)C)C(=O)N1` (racemic), the outcome in the assay on HL-60 [1] was Active. Besides, the MIC in the assay with Escherichia coli was above 128 µg/mL; in the assay with Bacillus subtilis [2], 8 µg/mL (≈ 33.7 µM). Further, the MBC against Bacillus subtilis [3] stood at 8 µg/mL (≈ 33.7 µM). Moreover, the IC50 in the assay on A549 came to 32.1 µM; in the assay with HCT-116, 30.4 µM; with HeLa it was 40.5 µM; in the assay on TE-8 it was 21.6 µM; in the assay with HL-60 [4], 1.8 µM; in the assay on Jurkat, 8 µM. In addition, the results for the IC50 in the assay on HEK293 and in the assay on MRC5 were 35.9 µM and 33.2 µM, respectively. Further, in the assay with HL-60 [5], the result was inactive.
On to `Cc1cc2c(c(=O)[nH]1)OC(C(=O)CC(C)C)O2` (racemic), for which the MIC in the assay with Escherichia coli and with Bacillus subtilis [2] was above 128 µg/mL each time. The molecule further gave an MBC against Bacillus subtilis [3] above 128 µg/mL. Also, the IC50 in the assay with A549 was above 100 µM; with HCT-116, above 100 µM; in the assay with HeLa, above 100 µM; with TE-8, above 100 µM; in the assay with HL-60 [4] it was 19.9 µM; in the assay on Jurkat it was above 50 µM. Further, the IC50 in the assay with HEK293 and in the assay with MRC5 was above 50 µM in each case.
In the case of `CC1=CC(=O)[C@]2(O[C@@H]2C(=O)CC(C)C)C(=O)N1`, the MIC in the assay on Bacillus subtilis [2] was found to be 8 µg/mL (≈ 33.7 µM). For the same molecule, the MBC against Bacillus subtilis [3] amounted to 8 µg/mL (≈ 33.7 µM). Further, in the assay on HL-60 [4], the IC50 came to 1.7 µM.
As for `O=C(N[C@H](CO)[C@H](O)c1ccc([N+](=O)[O-])cc1)C(Cl)Cl` [CHLORAMPHENICOL], the MIC against Bacillus subtilis [2] is 4 µg/mL (≈ 12.4 µM). The molecule also registered an MBC with Bacillus subtilis [3] of 64 µg/mL (≈ 198 µM).
With `CC(C)CC(=O)C1Oc2cc(Cc3ccccc3)[nH]c(=O)c2O1` (racemic), the MIC in the assay on Escherichia coli and with Bacillus subtilis [2] was above 128 µg/mL throughout. Moreover, the MBC in the assay on Bacillus subtilis [3] was above 128 µg/mL. In addition, the IC50 in the assay with A549 was above 100 µM; in the assay with HCT-116 it was above 100 µM; in the assay with HeLa, above 100 µM; in the assay with TE-8 it was above 100 µM; with HL-60 [4], above 50 µM; with Jurkat, above 50 µM. For the same molecule, the IC50 in the assay with HEK293 and in the assay on MRC5 was above 50 µM each time.
As to `CCc1c2c(nc3ccc(O)cc13)-c1cc3c(c(=O)n1C2)COC(=O)[C@]3(O)CC` [7-ETHYL-10-HYDROXYCAMPTOTHECIN], the IC50 in the assay with A549 was 6.6 µM; in the assay with HCT-116, below 1 µM; in the assay with HeLa, 13.1 µM; with TE-8, below 1 µM; with HL-60 [4], 2.4 µM; in the assay with Jurkat it was below 1 µM. Moreover, the IC50 in the assay with HEK293 was below 1 µM; with MRC5, 15.3 µM.
Consider `CC1=CC(=O)[C@]2(O1)C(=O)N[C@@](O)(CC(C)C)[C@@H]2O` (racemic), for which the minimum inhibitory concentration (MIC) with Escherichia coli and in the assay on Bacillus subtilis [2] was above 128 µg/mL in each case. Besides, in the assay on Bacillus subtilis [3], the MBC was above 128 µg/mL. The IC50 with A549 was above 100 µM; in the assay with HCT-116, above 100 µM; with HeLa, above 100 µM; in the assay on TE-8 it was above 100 µM; in the assay on HL-60 [4], above 50 µM; with Jurkat, above 50 µM. The IC50 in the assay on HEK293 and in the assay with MRC5 was above 50 µM throughout.
As to `CC(C)C[C@]1(O)NC(=O)[C@]2(OC(Cc3ccccc3)=CC2=O)[C@H]1O` (racemic), the MIC against Escherichia coli and with Bacillus subtilis [2] was above 128 µg/mL throughout. In addition, the MBC with Bacillus subtilis [3] is above 128 µg/mL. Also, the IC50 in the assay on A549 is above 100 µM; in the assay on HCT-116, above 100 µM; in the assay on HeLa, above 100 µM; with TE-8, above 100 µM; with HL-60 [4] it was 28 µM; in the assay on Jurkat, above 50 µM. In addition, the IC50 in the assay with HEK293 and in the assay on MRC5 was above 50 µM each time.
For the molecule `CC1=CC(=O)[C@@]2(O[C@H]2C(=O)CC(C)C)C(=O)N1`, in the assay with Bacillus subtilis [2], 8 µg/mL (≈ 33.7 µM) was the least that counted as inhibitory (MIC). In the assay with Bacillus subtilis [3], this molecule registered an MBC of 8 µg/mL (≈ 33.7 µM). The IC50 with HL-60 [4] came out at 1.6 µM.
Regarding `CC(C)C[C@@]12NC(=O)[C@]3(O)C(=O)C[C@@](C)(O[C@@H]31)O2` (racemic), the MIC in the assay with Escherichia coli and against Bacillus subtilis [2] was above 128 µg/mL in each case. This molecule also displayed a minimum bactericidal concentration (MBC) against Bacillus subtilis [3] above 128 µg/mL. Moreover, the IC50 with A549 is above 100 µM; in the assay on HCT-116, above 100 µM; in the assay on HeLa, above 100 µM; with TE-8 it was above 100 µM; in the assay on HL-60 [4], 37.7 µM; in the assay with Jurkat, above 50 µM. Besides, the IC50 in the assay with HEK293 and in the assay on MRC5 was above 50 µM throughout.
Take `CC(C)CC(=O)[C@@H]1O[C@@]12C(=O)C=C(Cc1ccccc1)NC2=O` (racemic): the MIC is above 128 µg/mL with Escherichia coli and 128 µg/mL (≈ 408 µM) in the assay on Bacillus subtilis [2]. In the assay with Bacillus subtilis [3], this molecule gave an MBC of 128 µg/mL (≈ 408 µM). The IC50 in the assay on A549 was above 100 µM; in the assay on HCT-116, above 100 µM; in the assay with HeLa it was above 100 µM; with TE-8 it was above 100 µM; with HL-60 [4], 37.3 µM; in the assay with Jurkat, above 50 µM. Further, the IC50 in the assay on HEK293 and in the assay on MRC5 was above 50 µM throughout.
Consider `CC1(C)S[C@@H]2[C@H](NC(=O)[C@H](N)c3ccccc3)C(=O)N2[C@H]1C(=O)O` [AMPICILLIN], for which the MIC is 4 µg/mL (≈ 11.4 µM) in the assay with Escherichia coli and below 0.5 µg/mL with Bacillus subtilis [2]. The MBC against Bacillus subtilis [3] is below 0.5 µg/mL.
